Test results reported in ChEMBL document CHEMBL1154674, “Synthesis and evaluation of three 18F-labeled aminophenylbenzothiazoles as amyloid imaging agents” (J Med Chem, 2009).

Tests used:
Format in all cases: ADME, organism-based, Macaca mulatta
[1] = Drug level in normal rhesus monkey pons assessed as standard uptake value at 81.2 MBq, iv after 3.5 mins by microPET; settings: in vivo
[2] = Drug level in normal rhesus monkey thalamus assessed as standard uptake value at 81.2 MBq, iv after 17.5 mins by microPET; settings: in vivo
[3] = Drug level in normal rhesus monkey thalamus assessed as standard uptake value at 81.2 MBq, iv after 57.5 mins by microPET; settings: in vivo
[4] = Drug level in normal rhesus monkey thalamus assessed as standard uptake value at 81.2 MBq, iv after 145 mins by microPET; settings: in vivo
[5] = Drug level in normal rhesus monkey cerebellum assessed as standard uptake value at 81.2 MBq, iv after 17.5 mins by microPET; settings: in vivo
In short: (§1)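 One normal rhesus monkey, each tracer given iv via the vena saphena (81.2, 96.3 or 109.4 MBq), with 1 day between tracer injections. Dynamic brain μPET over 180 min used frames of 5 × 60 s, 5 × 120 s, 9 × 300 s and 12 × 600 s. Images were reconstructed by filtered back projection with a RAMP filter. Regional time-activity curves were expressed as SUV.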

[6] = Drug level in normal rhesus monkey frontal cortex assessed as standard uptake value at 81.2 MBq, iv after 105 mins by microPET; settings: in vivo, 1.75 h
In short: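 Single normal rhesus monkey; each tracer given iv via the vena saphena, with 1 day between tracer injections. Dynamic μPET ran 180 min (5×60 s, 5×120 s, 9×300 s, 12×600 s). Images were reconstructed by filtered back projection with a RAMP filter. Regional time-activity curves were expressed as SUV.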

[7] = Drug level in normal rhesus monkey frontal cortex assessed as standard uptake value at 81.2 MBq, iv after 6 mins by microPET; settings: in vivo, 0.1 h
[8] = Drug level in normal rhesus monkey cerebellum assessed as standard uptake value at 81.2 MBq, iv after 37.5 mins by microPET; settings: in vivo, 0.625 h; in short: as §1
[9] = Drug level in normal rhesus monkey pons assessed as standard uptake value at 81.2 MBq, iv after 6 mins by microPET; settings: in vivo, 0.1 h
[10] = Drug level in normal rhesus monkey pons assessed as standard uptake value at 81.2 MBq, iv after 145 mins by microPET; settings: in vivo
[11] = Drug level in normal rhesus monkey thalamus assessed as standard uptake value at 81.2 MBq, iv after 0.5 mins by microPET; settings: in vivo
[12] = Drug level in normal rhesus monkey thalamus assessed as standard uptake value at 96.3 MBq, iv after 0.5 mins by microPET; settings: in vivo
[13] = Drug level in normal rhesus monkey parietal cortex assessed as standard uptake value at 96.3 MBq, iv after 42.5 mins by microPET; settings: in vivo
[14] = Drug level in normal rhesus monkey parietal cortex assessed as standard uptake value at 96.3 MBq, iv after 0.5 mins by microPET; settings: in vivo
[15] = Drug level in normal rhesus monkey pons assessed as standard uptake value at 96.3 MBq, iv after 4.5 mins by microPET; settings: in vivo, 0.075 h
[16] = Drug level in normal rhesus monkey thalamus assessed as standard uptake value at 96.3 MBq, iv after 12 mins by microPET; settings: in vivo, 0.2 h
[17] = Drug level in normal rhesus monkey frontal cortex assessed as standard uptake value at 96.3 MBq, iv after 12 mins by microPET; settings: in vivo, 0.2 h
[18] = Drug level in normal rhesus monkey thalamus assessed as standard uptake value at 96.3 MBq, iv after 47.5 mins by microPET; settings: in vivo
[19] = Drug level in normal rhesus monkey cerebellum assessed as standard uptake value at 96.3 MBq, iv after 125 mins by microPET; settings: in vivo; in short: as §1
[20] = Drug level in normal rhesus monkey white matter assessed as standard uptake value at 96.3 MBq, iv after 47.5 mins by microPET; settings: in vivo
[21] = Drug level in normal rhesus monkey cerebellum assessed as standard uptake value at 109.4 MBq, iv after 52.5 mins by microPET; settings: in vivo, 0.875 h
In short: (§2)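 One normal rhesus monkey received each tracer via the vena saphena, with 1 day between injections. Dynamic μPET ran 180 min for 18F tracers (5×60 s, 5×120 s, 9×300 s, 12×600 s) and 90 min for the 11C tracer (5×60 s, 5×120 s, 9×300 s, 3×600 s). Filtered back-projection reconstruction (RAMP filter) was used. Time-activity curves were drawn to give regional SUV.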

[22] = Drug level in normal rhesus monkey thalamus assessed as standard uptake value at 109.4 MBq, iv after 9.5 mins by microPET; settings: in vivo
[23] = Drug level in normal rhesus monkey frontal cortex assessed as standard uptake value at 109.4 MBq, iv after 15.5 mins by microPET; settings: in vivo
[24] = Drug level in normal rhesus monkey frontal cortex assessed as standard uptake value at 109.4 MBq, iv after 6.5 mins by microPET; settings: in vivo
[25] = Drug level in normal rhesus monkey thalamus assessed as standard uptake value at 109.4 MBq, iv after 3.5 mins by microPET; settings: in vivo
[26] = Drug level in normal rhesus monkey pons assessed as standard uptake value at 109.4 MBq, iv after 12.5 mins by microPET; settings: in vivo
[27] = Drug level in normal rhesus monkey thalamus assessed as standard uptake value at 109.4 MBq, iv after 37.5 mins by microPET; settings: in vivo, 0.625 h
[28] = Drug level in normal rhesus monkey pons assessed as standard uptake value at 109.4 MBq, iv after 6.5 mins by microPET; settings: in vivo
[29] = Drug level in normal rhesus monkey thalamus assessed as standard uptake value at 109.4 MBq, iv after 129 mins by microPET; settings: in vivo, 2.15 h
[30] = Drug level in normal rhesus monkey pons assessed as standard uptake value at 109.4 MBq, iv after 3.5 mins by microPET; settings: in vivo
[31] = Drug level in normal rhesus monkey thalamus assessed as standard uptake value at 109.4 MBq, iv after 0.375 mins by microPET; settings: in vivo, 22 s
[32] = Drug level in normal rhesus monkey frontal cortex assessed as standard uptake value at 152.9 MBq, iv after 12 mins by microPET; settings: in vivo, 0.2 h
In short: (§3)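 Single normal rhesus monkey; tracer given iv via the vena saphena, 1 day apart from the other tracer injections. Dynamic μPET ran 90 min (5×60 s, 5×120 s, 9×300 s, 3×600 s). Images were reconstructed by filtered back projection with a RAMP filter. Regional time-activity curves were expressed as SUV.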

[33] = Drug level in normal rhesus monkey white matter assessed as standard uptake value at 152.9 MBq, iv after 52.5 mins by microPET; settings: in vivo, 0.875 h
[34] = Drug level in normal rhesus monkey white matter assessed as standard uptake value at 152.9 MBq, iv after 85 mins by microPET; settings: in vivo
[35] = Drug level in normal rhesus monkey cerebellum assessed as standard uptake value at 152.9 MBq, iv after 75 mins by microPET; settings: in vivo, 1.25 h; in short: as §3
[36] = Drug level in normal rhesus monkey cerebellum assessed as standard uptake value at 152.9 MBq, iv after 47.5 mins by microPET; settings: in vivo; in short: as §2

CNc1ccc2nc(-c3ccc([18F])cc3)sc2c1
SUV [1]: 4.503 | SUV [2]: 5.379 | SUV [3]: 5.552 | SUV [4]: 4.916 | SUV [5]: 2.753 | SUV [6]: 4.68 | SUV [7]: 5.127 | SUV [8]: 2.545 | SUV [9]: 4.164 | SUV [10]: 5.067 | SUV [11]: 0.855

CN(C)c1ccc2nc(-c3ccc([18F])cc3)sc2c1
SUV [12]: 0.63 | SUV [13]: 1.79 | SUV [14]: 0.65 | SUV [15]: 1.28 | SUV [16]: 2.38 | SUV [17]: 1.99 | SUV [18]: 2.25 | SUV [19]: 0.9 | SUV [20]: 1.37

Nc1ccc2nc(-c3ccc([18F])cc3)sc2c1
SUV [21]: 3.38 | SUV [22]: 5.36 | SUV [23]: 5.08 | SUV [24]: 5.35 | SUV [25]: 4.66 | SUV [26]: 4.65 | SUV [27]: 5.66 | SUV [28]: 4.08 | SUV [29]: 4.43 | SUV [30]: 3.33 | SUV [31]: 0.41

[11CH3]Nc1ccc(-c2nc3ccc(O)cc3s2)cc1 [PITTSBURGH COMPOUND B]
SUV [32]: 2.027 | SUV [33]: 0.937 | SUV [34]: 0.878 | SUV [35]: 0.665 | SUV [36]: 0.866
